The test system of test [1] is Staphylococcus aureus. Put plainly: Antibacterial activity against methicillin-sensitive Staphylococcus aureus isolate 1 planktonic cells after 24 hrs by microdilution assay. It counts as functional. The conditions noted are these: isolate 1, 24 h. The procedure, abridged:
(§1)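 Planktonic cells at 1 × 10^5 CFU/mL were exposed to compound, and A580 was read at 0 h and after 24 h at 37 °C with shaking. Controls were medium plus microbes, with 1% (v/v) DMSO where the solvent was used. Relative cell number was calculated against the control. Results were confirmed by subculture in fresh medium (48 h, 37 °C) and plating. Conjugate concentrations were expressed as parent-antibiotic equivalents.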

In test [2] the test system is Staphylococcus aureus. Put plainly: Antibacterial activity against methicillin-sensitive Staphylococcus aureus isolate 2 planktonic cells after 24 hrs by microdilution assay. It counts as functional. The conditions noted are these: isolate 2, 24 h. The procedure, abridged:
as §1

Test [3] has as its system Staphylococcus aureus. Put plainly: Antibacterial activity against methicillin-sensitive Staphylococcus aureus isolate 3 planktonic cells after 24 hrs by microdilution assay. The conditions noted are these: isolate 3, 24 h. It counts as functional. The procedure, abridged: as §1
Test [4] deals with Staphylococcus aureus. As to the kind of experiment: Antibacterial activity against methicillin-sensitive Staphylococcus aureus isolate 4 planktonic cells after 24 hrs by microdilution assay. It counts as functional. To be noted: isolate 4, 24 h. The procedure, abridged: as §1
The subject of test [5] is Staphylococcus aureus. Put plainly: Antibacterial activity against methicillin-sensitive Staphylococcus aureus isolate 5 planktonic cells after 24 hrs by microdilution assay. It counts as functional. To be noted: isolate 5, 24 h. The procedure, abridged: as §1
The subject of test [6] is Staphylococcus aureus. Put plainly: Antibacterial activity against methicillin-sensitive Staphylococcus aureus isolate 6 planktonic cells after 24 hrs by microdilution assay. It counts as functional. To be noted: isolate 6, 24 h. The gist of the method:
as §1

Test [7] relates to Staphylococcus aureus. Put plainly: Antibacterial activity against methicillin-sensitive Staphylococcus aureus ATCC 6538 planktonic cells after 24 hrs by microdilution assay. It counts as functional. To be noted: ATCC 6538, 24 h. The gist of the method:
as §1

The test system of test [8] is Staphylococcus aureus. Put plainly: Antibiofilm activity against Staphylococcus aureus ATCC 6538 assessed as reduction in bacterial adherence to HA at 15.6 to 250 ug/ml pretreated with HA for 24 hrs followed by organism inoculation measured after 24 hrs. It counts as functional. The gist of the method:
(§2)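 HA spherules (final 10 mg/mL) in TSB were preincubated 24 h at 37 °C with shaking with compound (final 0.12–250 mg/L), then pelleted and the supernatant discarded. They were inoculated with 1 mL S. aureus at 10^5 CFU/mL. A580 was read at 0 and 24 h (37 °C, shaking) against controls without spherules and spherules without compound; spherules were also plated for CFU.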

In test [9] the test system is Staphylococcus aureus. Put plainly: Antibiofilm activity against Staphylococcus aureus ATCC 6538 assessed as reduction in bacterial adherence to HA at 0.24 to 7.8 ug/ml pretreated with HA for 24 hrs followed by organism inoculation measured after 24 hrs. It counts as functional. The gist of the method:
as §2

Test [10] concerns Staphylococcus aureus. Put plainly: Bactericidal activity against Staphylococcus aureus ATCC 6538 biofilm using hydroxyapatite as substrate assessed as reduction in colony forming units at 0.24 to 250 ug/ml after 24 hrs. It counts as functional.
The test system of test [11] is Staphylococcus aureus. Put plainly: Antibacterial activity against methicillin-resistant Staphylococcus aureus MR4-CIPS planktonic cells after 24 hrs by microdilution assay. It counts as functional. The gist of the method: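 Broth microdilution: 100 µL of 1 × 10^5 CFU/mL inoculum with graded compound concentrations, read at 580 nm before and after 24 h at 37 °C with shaking to prevent biofilm formation. Relative cell number is taken against medium + microbes controls, with 1% DMSO in the ciprofloxacin control. Growth is confirmed by 48 h subculture in fresh medium and by plating. MIC is expressed as parent-antibiotic equivalents.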

For test [12], the system named is Staphylococcus aureus. As to the kind of experiment: Antibacterial activity against methicillin-sensitive Staphylococcus aureus isolate 1 planktonic cells at 5 mg after 24 hrs by disc diffusion test. To be noted: isolate 1, 24 h, read-out: DIZ. Further details: dose or concentration left out as unconfirmed.
Test [13] has as its system Staphylococcus aureus. As to the kind of experiment: Antibacterial activity against methicillin-sensitive Staphylococcus aureus isolate 2 planktonic cells at 5 mg after 24 hrs by disc diffusion test. More on the design: dose or concentration left out as unconfirmed. The conditions noted are these: isolate 2, 24 h, read-out: DIZ.
Test [14] concerns Staphylococcus aureus. As to the kind of experiment: Antibacterial activity against methicillin-sensitive Staphylococcus aureus isolate 3 planktonic cells at 5 mg after 24 hrs by disc diffusion test. More on the design: dose or concentration left out as unconfirmed. The conditions noted are these: isolate 3, 24 h, read-out: DIZ.
For test [15], the system named is Staphylococcus aureus. Put plainly: Antibacterial activity against methicillin-sensitive Staphylococcus aureus isolate 4 planktonic cells at 5 mg after 24 hrs by disc diffusion test. The conditions noted are these: isolate 4, 24 h, read-out: DIZ. Further details: dose or concentration left out as unconfirmed.
The subject of test [16] is Staphylococcus aureus. Put plainly: Antibacterial activity against methicillin-sensitive Staphylococcus aureus isolate 5 planktonic cells at 5 mg after 24 hrs by disc diffusion test. Further details: dose or concentration left out as unconfirmed. To be noted: isolate 5, 24 h, read-out: DIZ.
Test [17] deals with Staphylococcus aureus. As to the kind of experiment: Antibacterial activity against methicillin-sensitive Staphylococcus aureus isolate 6 planktonic cells at 5 mg after 24 hrs by disc diffusion test. Further details: dose or concentration left out as unconfirmed. To be noted: isolate 6, 24 h, read-out: DIZ.
For test [18], the system named is Staphylococcus aureus. As to the kind of experiment: Antibacterial activity against methicillin-resistant Staphylococcus aureus MR4-CIPS planktonic cells at 5 mg after 24 hrs by disc diffusion test. More on the design: dose or concentration left out as unconfirmed. To be noted: read-out: DIZ.
For test [19], the system named is Staphylococcus aureus. As to the kind of experiment: Bactericidal activity against Staphylococcus aureus ATCC 6538 biofilm using hydroxyapatite as substrate assessed as reduction in colony forming units after 24 hrs. It counts as functional. The gist of the method:
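Biofilms were started from a 1 McFarland suspension, allowed to adhere 4 h at 37 °C on HA discs or polystyrene well bottoms, then rinsed. They were exposed 24 h at 37 °C to TSB containing 0.24–125 mg/L compound. Cells were detached in 0.5% saponin by 1 min vortexing, serially diluted and plated on Columbia (S. aureus) or MacConkey (P. aeruginosa) agar, 37 °C, 24 h. Read-out was mean CFU/mm² ± SEM; HA area was measured by X-ray tomography.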

The test system of a further test is Pseudomonas aeruginosa. Put plainly: Bactericidal activity against Pseudomonas aeruginosa ATCC 15442 biofilm using hydroxyapatite as substrate assessed as reduction in colony forming units at 8 ug/ml at pH 4.8 to 7.4 after 24 hrs. It counts as functional.
The subject of test [20] is Staphylococcus aureus. As to the kind of experiment: Antibiofilm activity against Staphylococcus aureus ATCC 6538 assessed as CFU counts at 100 ug/mL pretreated with HA for 24 hrs followed by organism inoculation measured after 24 hrs (reference value: 8.1 x 10^10CFU). It counts as functional. The gist of the method: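 HA discs were soaked 24 h at 37 °C in 2 mL compound solution, with DMSO or phosphate-buffer controls, then rinsed 3× with sterile water. Discs were inoculated with 2 mL of 0.5 McFarland S. aureus ATCC 6538 for biofilm formation. Biofilm CFU were counted after 24 h growth.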

Test [21] has as its system Staphylococcus aureus. Put plainly: Antibiofilm activity against Staphylococcus aureus ATCC 6538 assessed as CFU counts at 200 ug/mL pretreated with HA for 24 hrs followed by organism inoculation measured after 24 hrs (reference value: 8.1 x 10^10CFU). It counts as functional.
Test [22] concerns Staphylococcus aureus. As to the kind of experiment: Antibiofilm activity against Staphylococcus aureus ATCC 6538 assessed as CFU counts at 400 ug/mL pretreated with HA for 24 hrs followed by organism inoculation measured after 24 hrs (reference value: 8.1 x 10^10CFU). It counts as functional.
Test [23] relates to Aggregatibacter actinomycetemcomitans. As to the kind of experiment: Antibiofilm activity against Aggregatibacter actinomycetemcomitans D7S-1 serotype A at 5 mg after 24 hrs by disc diffusion assay. The conditions noted are these: read-out: DIZ. It counts as functional.
For test [24] the test system is unchanged. Put plainly: Antibiofilm activity against Aggregatibacter actinomycetemcomitans D7S-1 serotype A after 24 hrs by microdilution assay. It counts as functional.
For test [25] the test system is unchanged. As to the kind of experiment: Antibiofilm activity against Aggregatibacter actinomycetemcomitans infected in jawbone peri-implant osteomyelitis Sprague-Dawley rat model assessed as bacterial count in bone per gram at 10 mg/kg, ip administered 3 times per week measured after 1 week post pharmacotherapy relative to control. It counts as functional. The gist of the method: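 Rats carried two titanium implants each, preinoculated with A. actinomycetemcomitans D7S-1 biofilm (10^9 CFU), placed bilaterally in palatal bone. One week after surgery, randomized groups received i.p. doses in sterile saline; the negative control was endotoxin-free saline. One week after treatment, 1 cm² peri-implant tissue and bone were homogenized in 0.5% saponin, serially diluted 10-fold and spread-plated on modified TSB (37 °C, 5% CO2, 48 h). Read-out was CFU/g and mean log10 reduction; analysts were blinded.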

Test [26] relates to Staphylococcus aureus. Put plainly: microbe, parasite or virus in culture. More on the design: dose or concentration left out as unconfirmed. The conditions noted are these: ATCC 6538, 24 h, read-out: DIZ.

Values after ≈ are worked out from the molar mass of the structure shown. Active and inactive are the calls of the source. No cut-off for these calls is given here.

Regarding `O=C(O)c1cn(C2CC2)c2cc(N3CCN(C(=O)c4ccc(CC(P(=O)(O)O)P(=O)(O)O)cc4)CC3)c(F)cc2c1=O`, the MIC was 31.2 µg/mL (≈ 50 µM) against Staphylococcus aureus [1]; 31.2 µg/mL (≈ 50 µM) in the test with Staphylococcus aureus [2]; 15.6 µg/mL (≈ 25 µM) against Staphylococcus aureus [3]; 62.5 µg/mL (≈ 100 µM) in the test with Staphylococcus aureus [4]; 7.8 µg/mL (≈ 12.5 µM) against Staphylococcus aureus [5]; 15.6 µg/mL (≈ 25 µM) against Staphylococcus aureus [6]. The molecule also came in with a minimal inhibitory concentration (MIC) against Staphylococcus aureus [7] of 62.5 µg/mL (≈ 100 µM). The outcome in the test on Staphylococcus aureus [8], with Staphylococcus aureus [9] and in the test on Staphylococcus aureus [10] was inactive.

For `O=C(O)c1cn(C2CC2)c2cc(N3CCNCC3)c(F)cc2c1=O` [CIPROFLOXACIN], the MIC in the test with Staphylococcus aureus [1] came to 1 µg/mL (≈ 3.02 µM); in the test on Staphylococcus aureus [2], 0.25 µg/mL (≈ 0.754 µM); against Staphylococcus aureus [3], 0.25 µg/mL (≈ 0.754 µM); against Staphylococcus aureus [4], 1 µg/mL (≈ 3.02 µM); against Staphylococcus aureus [5], 0.5 µg/mL (≈ 1.51 µM); against Staphylococcus aureus [6], 1 µg/mL (≈ 3.02 µM). The minimal inhibitory concentration (MIC) against Staphylococcus aureus [7] and in the test on Staphylococcus aureus [11] was 1 µg/mL (≈ 3.02 µM) throughout. Also, the zone of inhibition in the test with Staphylococcus aureus [12], in the test with Staphylococcus aureus [13], in the test with Staphylococcus aureus [14], in the test on Staphylococcus aureus [15], with Staphylococcus aureus [16] and in the test on Staphylococcus aureus [17] was 25 to 40 mm in each case. Further, the zone of inhibition in the test on Staphylococcus aureus [18] and with Staphylococcus aureus [26] was 25 to 40 mm in each case. Further, the MBIC90 in the test with Staphylococcus aureus [19] is 8 µg/mL. The result in the test with Pseudomonas aeruginosa was inactive. Moreover, the result in the test with Staphylococcus aureus [20], with Staphylococcus aureus [21] and with Staphylococcus aureus [22] was Active. Further, in test [23], the zone of inhibition at 5000 µg/disc was more than 40 mm. Moreover, the MIC90 in [24] stood at 2 µg/mL (≈ 6.04 µM). Further, the Activity in test [25] came to 90%.

Source of the values: ChEMBL document CHEMBL4014261, “Design, Synthesis, and Antimicrobial Evaluation of a Novel Bone-Targeting Bisphosphonate-Ciprofloxacin Conjugate for the Treatment of Osteomyelitis Biofilms” (J Med Chem, 2017).
